MEX-5 binding = C. elegans MEX-5 TCR-2 RNA binding activity | Q9XUB2 | MEX-5/FITC-TCR2 RNA binding, fluorescence polarization; active compounds read low | activity score (negative = inhibition of binding), % at 10 µM | actives 0.38% (n = 300,000);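 active means inhibition past about -25% in most replicates, and total fluorescence under double the plate's negative control median, limit read from the data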
IMP-1 inh-1 = inhibitors of Pseudomonas aeruginosa IMP-1 metallo-beta-lactamase; purified IMP-1, nitrocefin hydrolysis, epi-absorbance fluorescence; inhibition, % at 5.6 µM; actives 0.45% (n = 290,000); AID 1556;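 active means inhibition above the mean plus 3 SD of all compounds in the same screening run, cut at about 4.5% in these data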
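System: purified IMP-1 / Input: IMP-1 dispensed at 0.2 nM / Medium: 50 mM HEPES pH 7.1, 50 µM ZnSO4, 0.05% Brij 35 / Timing: 15 min enzyme–compound preincubation, then 25 min nitrocefin reaction, 25 °C / Technique: plate fluorescence quenching by hydrolysis product, ex 480/em 530 nm / Repeats: singlicate testing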
EBV gp42 block = inhibitors of Epstein-Barr virus glycoprotein 42; actives 0.42% (n = 220,000); Fluorescence polarization binding assay, mP read-out; AID 1085; Q1HVG2; inhibition, % (tested at 21.74 µM); in the data active means inhibition above about 50%
GLD-1 RNA inh = GLD-1-TGE RNA interaction inhibition (C. elegans); Q17339; purified GLD-1 + fluorescein TGE RNA, fluorescence polarization; inhibition, % at 5.96 µM; actives 0.44% (n = 320,000);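 active means percent inhibition above a per-plate cutoff, the plate mean of test compounds plus 3 SD, cut at about 30% in these data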
Target sequence (Q17339 whole entry, looked up): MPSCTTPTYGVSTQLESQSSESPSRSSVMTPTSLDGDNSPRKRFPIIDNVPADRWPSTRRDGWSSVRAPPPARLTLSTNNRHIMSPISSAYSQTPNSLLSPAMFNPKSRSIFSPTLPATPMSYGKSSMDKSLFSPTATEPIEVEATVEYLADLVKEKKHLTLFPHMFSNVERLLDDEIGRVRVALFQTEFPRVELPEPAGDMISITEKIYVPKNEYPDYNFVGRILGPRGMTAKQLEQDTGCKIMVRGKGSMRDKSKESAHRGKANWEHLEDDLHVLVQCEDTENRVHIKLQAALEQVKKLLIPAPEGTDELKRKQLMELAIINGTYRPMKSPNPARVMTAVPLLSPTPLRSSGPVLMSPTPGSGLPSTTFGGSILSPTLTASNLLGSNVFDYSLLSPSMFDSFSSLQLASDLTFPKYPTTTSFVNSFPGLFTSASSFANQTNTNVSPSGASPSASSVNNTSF
VIM-2 inh = inhibitors of Pseudomonas aeruginosa VIM-2 metallo-beta-lactamase | purified VIM-2, nitrocefin hydrolysis, epi-absorbance fluorescence | inhibition, % at 5.6 µM | actives 0.89% (n = 290,000);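 active means inhibition above the mean of all tested compounds plus 3 SD, cutoff set per screening run, cut at about 7.5% in these data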;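 further: red hydrolysis product quenches plate fluorescence so inhibitors raise well fluorescence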
BCLXL inh = Bcl-xL (human) inhibition. inhibition, % at 10.9 µM. GST-Bcl-xL / FITC-Bim BH3 peptide fluorescence polarization. AID 2129. actives 0.7% (n = 320,000). Q07817;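 active means inhibition above the mean of all tested compounds plus 3 SD, cutoff set per campaign, cut at about 30% in these data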;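 further: inhibitors lower millipolarization by displacing the labeled peptide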
Target sequence (Q07817 whole entry, looked up): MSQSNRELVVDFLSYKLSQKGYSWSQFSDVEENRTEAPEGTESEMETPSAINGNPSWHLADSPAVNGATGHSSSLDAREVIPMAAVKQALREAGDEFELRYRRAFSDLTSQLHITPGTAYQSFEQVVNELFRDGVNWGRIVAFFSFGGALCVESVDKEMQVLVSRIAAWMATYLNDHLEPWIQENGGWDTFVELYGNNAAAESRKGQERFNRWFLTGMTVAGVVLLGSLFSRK
IMP-1 inh-2 = selectivity counter-screen for VIM-2 inhibitors: IMP-1 metallo-beta-lactamase inhibitors; shares compounds with VIM-2 inh; inhibition, % at 5.6 µM; AID 1856; 1,300 tested, under 10 active; purified IMP-1, nitrocefin hydrolysis, epi-absorbance fluorescence; call rule not given here
VIM-2 FRET ctr = counter-screen for VIM-2 inhibitors: epi-absorbance artifacts via FRET; shares compounds with VIM-2 inh; purified VIM-2, CCF2 FRET substrate hydrolysis; inhibition, % at 5.6 µM; actives 23% (n = 1,300);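 active means inhibition above the mean of all tested compounds plus 3 SD, cut at about 19% in these data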
TEM-1 counter = selectivity counter-screen for VIM-2 inhibitors: E. coli TEM-1 inhibitors; shares compounds with VIM-2 inh; Purified TEM-1, nitrocefin hydrolysis, epi-absorbance fluorescence; inhibition, % at 5.6 µM; actives 3% (n = 1,300);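 active means inhibition above that campaign's mean inhibition plus 3 SD, cut at about 0.46% in these data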
VIM-2 confirm 2 = confirmation of P. aeruginosa VIM-2 metallo-beta-lactamase inhibitors; shares compounds with VIM-2 inh; purified VIM-2, nitrocefin hydrolysis, epi-absorbance; inhibition, % at 5.6 µM; actives 96% (n = 1,300); AID 2187;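 active means inhibition of the VIM-2 beta-lactamase enzyme above about 11% from the earlier first-round screen, limit read from the data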
Hits are given with their value; n = inactive; x = not tested or not shown. This is a sample that favours compounds with a hit; in the whole collection about 2.2% have one here.

SMILES	MEX-5 binding	IMP-1 inh-1	EBV gp42 block	GLD-1 RNA inh	VIM-2 inh	BCLXL inh	IMP-1 inh-2	VIM-2 FRET ctr	TEM-1 counter	VIM-2 confirm 2
Cc1ccc(-c2ccc(C(=O)NCCCNC(=O)c3cnccn3)o2)cc1Cl	n	n	x	n	n	n	x	x	x	x
Cc1cc(C)cc(OCC(=O)OC/C(O)=C(\C#N)c2nc3ccccc3[nH]2)c1	n	n	n	n	14	n	n	n	n	n
Cc1nc(NCCCn2ccnc2)c2oc3ccccc3c2n1	n	n	n	n	76	n	n	n	n	83
Cc1cc(Cl)ccc1C(=O)C1CCCN(C(=O)c2cncs2)C1 (stereo not drawn)	n	n	x	n	n	n	x	x	x	x
Cn1c(C(=O)NCCCN2CCCCCC2)cc2c(=O)n(C)c3ccccc3c21	x	n	n	n	22	n	n	n	n	29
N#Cc1cc2c(=O)n3ccccc3nc2n(CCCn2ccnc2)c1=N	n	n	x	n	45.1	n	n	n	n	78.2
CCc1cc(=O)oc2cc(C)cc(OCC(=O)NC3CCN(Cc4ccccc4)CC3)c12	n	n	x	n	12.8	n	n	n	n	23.6
CC12CCC(c3c(C(=O)O)nn(-c4ccccc4)c31)C2(C)C (stereo not drawn)	n	n	n	n	14	n	n	26	n	18
N#Cc1c(N)c2ccccn2c1C(=O)c1ccc(Br)cc1	n	n	x	n	n	n	x	x	x	x
CN1CCN(c2ccc(NC(=O)c3sc4ccccc4c3Cl)cc2)CC1	n	n	n	n	22	n	n	n	n	51
COc1ccc(C)cc1NC(=O)CCC(=O)Nc1nnc(C2CCCCC2)s1	n	n	x	n	n	n	x	x	x	x
O=C(CCC(=O)Nc1ccccc1Cl)NNC(=O)Nc1cccc([N+](=O)[O-])c1	n	n	x	n	n	n	x	x	x	x
CC(=O)Nc1sc2c(c1C#N)CCN(Cc1ccccc1)C2	n	n	x	n	n	n	x	x	x	x
CC(Oc1ccc(Cl)cc1Cl)C(=O)NCCN1CCOCC1 (stereo not drawn)	n	n	n	n	n	n	x	x	x	x
COc1cc(C2C(C#N)=C(N)Oc3n[nH]c(-c4cccnc4)c32)ccc1OCC(N)=O (stereo not drawn)	n	n	n	n	n	n	x	x	x	x
CCN1CCN(S(=O)(=O)c2ccc(Cl)c(C(=O)NCc3ccco3)c2)CC1	n	x	x	n	x	n	x	x	x	x
Cc1cc(NCCOCCO)n2c(nc3ccccc32)c1C#N	n	n	x	n	33	n	n	n	n	50
CC1=CC(=Nc2c(C)n(C)n(-c3ccccc3)c2=O)C=C(C)C1=O	n	n	n	n	n	n	x	x	x	x
COc1ccc(-n2c(=S)[nH]c3ccccc3c2=S)cc1	n	n	x	n	14.2	n	n	26.9	n	18.5
CC(NS(=O)(=O)c1ccc(Cl)cc1)C(=O)N1CCOCC1 (stereo not drawn)	n	n	x	n	n	n	x	x	x	x
O=C(COc1ccc(Br)cc1)Nc1ccncc1	n	n	n	n	n	n	x	x	x	x
CC(C)CCn1c(=O)c2sccc2n2c(CCCC(=O)N3CCC(N4CCCCC4)CC3)nnc12	n	n	x	n	13	n	n	n	n	17
CC(/C=C1\SC(=Nc2cccnc2)NC1=O)=C\c1ccccc1	n	n	n	n	n	n	x	x	x	x
O=C(O)c1ccccc1/C=N/n1c(C2CCCCC2)n[nH]c1=S	n	n	x	n	15	n	n	32	n	21
FC(F)c1nc2ccccc2[nH]1	n	n	n	n	n	n	x	x	x	x
SMILES	MEX-5 binding	IMP-1 inh-1	EBV gp42 block	GLD-1 RNA inh	VIM-2 inh	BCLXL inh	IMP-1 inh-2	VIM-2 FRET ctr	TEM-1 counter	VIM-2 confirm 2
CCN(C(=O)CSc1nnnn1-c1ccc(Cl)cc1)C1CCS(=O)(=O)C1 (stereo not drawn)	x	x	x	n	x	x	x	x	x	x
Cn1c(C(=O)N2CCN(c3nc4ccccc4s3)CC2)cc2sccc21	n	n	n	n	n	n	x	x	x	x
O=C(O)CC/C(=C\c1cc([N+](=O)[O-])ccc1Cl)c1nc2ccccc2s1	n	n	n	n	21	n	n	49	n	34
Cn1c(=O)c2sccc2n2c(CCCC(=O)N3CCCCC3)nnc12	n	n	x	n	n	n	x	x	x	x
COc1cccc(NC(=O)Cc2nnc(SCC(=O)NC3CCCCC3)n2C)c1	n	n	x	n	n	n	x	x	x	x
COc1cc(Oc2nc(C(F)(F)F)nc3ccccc23)ccc1C=O	n	n	x	n	14	n	n	n	n	24
CCCN1CCN(C(=O)Cn2nc(C)n3c(cc4sccc43)c2=O)CC1	n	n	x	n	18	n	n	n	n	23
Cc1cc(=O)n2c3ccccc3n(CC(O)CN3CCC(C)CC3)c2c1C#N (stereo not drawn)	n	n	n	x	n	x	x	x	x	x
COc1ccc2nc(C)cc(Nc3ccc(N4CCN(C)CC4)cc3)c2c1	n	n	x	n	90.0	n	n	n	n	90.7
O=c1oc2cc(O[C@@H]3OC[C@@H](O)[C@H](O)[C@H]3O)ccc2c2ccccc12	n	n	x	n	16	n	n	n	n	28
Cc1cc(=O)n2c3ccccc3n(CC(O)CN3CCN(CCO)CC3)c2c1C#N (stereo not drawn)	n	n	n	n	22	n	n	n	n	38
O=C1c2ccccc2C(=O)N1c1cccc2cccnc12	n	n	n	n	14	n	n	n	n	n
C/C(Cl)=C/Cn1c(NCCCn2ccnc2)nc2c1c(=O)[nH]c(=O)n2C	n	n	n	n	22	n	n	n	n	45
CCSc1ccc2nnc(-c3ccc(F)cc3)n2n1	n	n	n	n	14	n	n	n	n	24
CC(C)OCCCn1c(=O)c2ccccc2n2c(CCC(=O)N3CCN(c4ccccn4)CC3)nnc12	n	n	x	n	n	n	x	x	x	x
CC1=CC(=O)C(C(C)C)=C/C1=C(\c1cc(C(C)C)c(OP(=O)(O)O)cc1C)c1ccccc1C(=O)O	n	n	x	n	18	n	n	32	n	25
COc1cc(/C=N/N(CCO)C2=NS(=O)(=O)c3ccccc32)cc(OC)c1OC	n	n	x	n	12.2	n	n	n	n	21.4
CSc1nnc2c3cc(F)ccc3n(C)c2n1	n	n	x	n	13.8	n	n	n	n	24.3

Compound activity deposited in PubChem by several laboratories.
